The list is not random: actives were taken first. Their share in the collection is about 1%.
eIF2B yeast act: GCN4-lacZ reporter reduction in eIF2B-epsilon mutant yeast, primary screen, S. cerevisiae, eIF2B-epsilon R284H, Beta-Glo luminescence; actives 0.91% (n = 27,000); inhibition, % at 25 µM (by protocol); AID 688, 2007;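 active = mutant luminescence inhibited past about 50% while wild type luminescence and mutant growth stay under set limits, limit read from the data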
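Material – yeast eIF2B-epsilon R284H mutant carrying GCN4–beta-galactosidase fusion · Medium – YPD yeast growth medium · Compound – one concentration, 25 µM, 0.25% DMSO · Times – 16 h at 30 °C exposure · Signal – Beta-Glo luminescence plus absorbance at 595 nm · Read-out – % inhibition of reporter signal and growth versus controls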
Yeast tox: yeast growth toxicity, wild-type and mutant, primary screen, cytotoxicity control for eIF2B function restoration project, wild-type and eIF2Bepsilon R284H mutant, A595 | actives 0.3% (n = 30,000) | growth inhibition, % at 25 µM (by protocol) | S. cerevisiae wild-type growth, A595 turbidity, 16 h;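 active = mutant and wild-type yeast strains alike exhibit over 30% growth inhibition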;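 also: 0% = untreated cell controls and 100% = YPD media blanks without cells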
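System – wild-type and eIF2Bepsilon-R284H mutant S. cerevisiae, screened separately · Measured by – absorbance at 595 nm (turbidity) · Timing – 16 h compound exposure during growth at 30 °C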
* = called active by the depositor; . = not tested or not shown.

SMILES	eIF2B yeast act	Yeast tox
CCOc1ccc(C/C(N)=N/n2cnnc2)cc1	26.7	20.0
CCCCCCn1ccc(=N)cc1	-16.6	-8.1
COc1ccc(NC(=O)C(=O)NCCN2CCN(C(=O)c3cccs3)CC2)cc1	51.6*	-22.6
CCCOCC1CC2(CC(C)(c3csc(N)n3)OC2=O)C(=O)O1 (centres undefined)	61.2*	.
CSc1nc(C2CC2)cc(-c2cccs2)c1C#N	17.0	-5.6
CC(NC(=O)c1cccs1)C(=O)NC1=NCCS1 (centres undefined)	23.4	.
O=S(=O)(Nc1cnc2ccccc2c1)N1CCCCCC1	10.1	-4.6
CN1CCN(C2=Cc3ccccc3Sc3cc(F)c(Cl)cc32)CC1	97.8	99.2*
CC(C)CNC(=O)c1cc2nc(C3CC3)cc(C(F)(F)F)n2n1	56.8*	8.9
COc1cc(N2C(=O)NC3CC2(C)Oc2ccc(Br)cc23)cc(OC)c1OC (centres undefined)	22.8	16.3
CCOC(=O)C(CC)Sc1nc(-c2ccc(OC)cc2)nc2c1c(=O)n(C)c(=O)n2C (centres undefined)	-8.9	-25.7
Cc1c(C(=O)N2CCCc3ccccc32)oc2ccc(S(=O)(=O)N3CCOCC3)cc12	-9.7	-15.6
CC(C)NC(=O)c1cc(-c2cccs2)on1	24.4	17.8
CCC(=O)Nc1ccc(NC(=O)c2cc3ccccc3o2)cc1	19.1	18.1
CN1CCc2nc(SCC(=O)Nc3ccc(Cl)cc3)c(C#N)cc2C1	61.8*	-13.6
COCC(=O)Nc1ccccc1NC(C)=O	24.3	3.6
